Experimental data: ChEMBL document CHEMBL4330095, “Development of an anti-hepatitis B virus (HBV) agent through the structure-activity relationship of the interferon-like small compound CDM-3008” (Bioorg Med Chem, 2019)
pIC50: −log10 of the molar value. ≈ marks a conversion by molar mass, not a printed value. Calls of active or inactive are those of the source. The rule behind the calls is not given here.

What was measured:
[1] = tested on: Hepatitis C virus; test: Antiviral activity against HCV infected in human R6FLR-N replicon cells assessed as reduction in viral replication at 30 uM after 3 days by luciferase reporter gene assay; assay type: functional, Hepacivirus hominis; set-up: scale not given: the % may be the effect or the level left
How it was run: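 R6FLR-N replicon cells, 3 × 10⁴ cells/well, grown in DMEM with 10% FBS and 500 μg/ml G418; compound added after 1 day, then 3 days of incubation. Luciferase read by Steady-Glo; percent inhibition at 30 μM expressed against DMSO control, mean of n = 2.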

[2] = Cytotoxicity against human […] cells harboring R6FLR-N replicons after 3 days by XTT assay; assay type: cell-based; set-up: concentration or dose not given beside the values; settings: 72 h
How it was run: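 Replicon cells seeded at 3 × 10⁴ cells/well and exposed to compound for 3 days; viability by XTT. Values given as percent at 30 μM against DMSO control, mean of n = 2.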

[3] = organism: Homo sapiens; test: Induction of IFN-stimulated gene expression response in human JHH7 cells assessed as upregulation of OAS1 mRNA expression at 3 to 30 uM after 3 days by qPCR analysis; assay type: functional, cell-based
How it was run: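 JHH-7 hepatoma cells in DMEM with 10% FBS, 37 °C, 5% CO2, exposed to 3 and 30 μM compound for 3 days. Total RNA purified and its concentration measured by UV spectrophotometry before OAS-1 mRNA measurement; mean ± SE, n = 3.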

[4] = Half life in human liver microsomes at 29 umol/L preincubated for 5 mins followed by NADPH addition measured after 120 mins by HPLC analysis; assay type: ADME, Microsome
How it was run: (§1)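 Compound (29 μmol/L, as added) combined with mouse or human liver microsomes (20 mg/mL stock), preincubated 5 min at 37 °C, then NADPH regenerating system added and incubated 0, 30, 60 or 120 min at 37 °C. Aliquots quenched in ice-cold MeOH, internal standard added, centrifuged; remaining compound quantified by HPLC against a calibration curve.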

[5] = Solubility of the compound by HPLC-UV analysis; assay type: physicochemical
How it was run: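 Dissolved compound solution injected into HPLC and peak area read by UV at 254 nm; concentration derived from a previously determined calibration curve.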

[6] = Half life in mouse liver microsomes at 29 umol/L preincubated for 5 mins followed by NADPH addition measured after 120 mins by HPLC analysis; assay type: ADME, Microsome; how it was run: as §1
[7] = tested on: HBV genotype C; test: Antiviral activity against HBV genotype C infected in primary human hepatocytes PXB cells assessed as inhibition of viral DNA level at 0.32 to 32 uM incubated for 7 days by qPCR analysis; assay type: functional, cell-based
How it was run: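 PXB cells in dHCGM infected with HBV C_AT, 3 genome equivalents/cell; medium exchanged every 3 or 4 days. After 28 days of infection, cells treated with the indicated concentrations for 7 days, pegylated IFNα2a run alongside. Cellular DNA purified and quantified, then HBV DNA measured by qPCR; mean ± SE, n = 3.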

[8] = tested on: HBV genotype C; test: (§2) Antiviral activity against HBV genotype C infected in primary human hepatocytes PXB cells assessed as inhibition of viral DNA level after 14 days by qPCR analysis; assay type: functional, cell-based
How it was run: (§3)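 PXB cells (primary human hepatocytes from humanized-liver chimeric mice) in dHCGM, 37 °C, 5% CO2; infected with HBV C_AT at 3 genome equivalents/cell while treated with 0.01–10 μM compound; after 1 day, compound-containing medium exchanged every 3 or 4 days for 14 days. Cellular DNA purified and quantified, HBV DNA by qPCR; mean ± SE, n = 3.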

[9] = as §2; assay type: functional, cell-based; settings: Hepatitis B virus, 336 h; how it was run: as §3
[10] = tested on: Hepatocyte; test: Cytotoxicity against human primary hepatocytes PXB cells assessed as decrease in cell viability by RealTime-Glo MT assay; assay type: cell-based
How it was run: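 Viability read by RealTime-Glo MT in HBV C_AT-infected PXB cells (3 genome equivalents/cell) given 0.01–10 μM compound from infection onward, with compound-containing medium exchanged every 3 or 4 days over 14 days; mean ± SE, n = 3.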

Row | half-life at 29 µM [4] [min] | solubility [5] [µg/mL] | half-life at 29 µM [6] [min] | Structure (SMILES) | Activity [1] | Activity [2] [%] | Activity [3] | Activity [7] | Activity [8] | pIC50 [9] | Activity [10]
1 | – | < 100 | – | O=C(Nc1ccccn1)c1cn2c(ccc3c(C(F)(F)F)cc(C(F)(F)F)nc32)n1 | 2.6% | 1.6 | – | – | – | – | –
2 | > 120 | > 30000 | > 120 | Cl.O=C(NC1CCNCC1)c1cn2c(ccc3c(C(F)(F)F)cc(C(F)(F)F)nc32)n1 | 90.7% | 58.6 | inactive | – | – | 5.08 | Non-Toxic
3 | – | < 100 | – | O=C(Nc1ccncc1)c1cn2c(ccc3c(C(F)(F)F)cc(C(F)(F)F)nc32)n1 | 40.1% | 4.2 | – | – | – | – | –
4 | – | < 100 | – | O=C(Nc1cccnc1)c1cn2c(ccc3c(C(F)(F)F)cc(C(F)(F)F)nc32)n1 | 63.6% | 6.9 | – | – | – | – | –

Continued, compound first:

Row | Structure (SMILES) | half-life at 29 µM [4] [min] | solubility [5] [µg/mL] | half-life at 29 µM [6] [min] | Activity [1] | Activity [2] [%] | Activity [3] | Activity [7] | Activity [8] | pIC50 [9] | Activity [10]
5 | OCc1nnc(-c2cn3c(ccc4c(C(F)(F)F)cc(C(F)(F)F)nc43)n2)o1 | – | – | – | 12% | -7.4 | – | – | – | – | –
6 | FC(F)(F)c1cc(C(F)(F)F)c2ccc3nc(-c4nnco4)cn3c2n1 | 34.1 | 920 (≈ 2470 µM) | 58.2 | 90.1 - 92.1% | 3.1 | Active | Active | – | – | –
7 | O=C(c1cn2c(ccc3c(C(F)(F)F)cc(C(F)(F)F)nc32)n1)N1CCNCC1 | – | – | – | – | – | – | – | Active | – | –
8 | Cc1nnc(-c2cn3c(ccc4c(C(F)(F)F)cc(C(F)(F)F)nc43)n2)o1 | – | – | – | 89.8% | 4.3 | – | – | – | – | –
9 | COCc1nnc(-c2cn3c(ccc4c(C(F)(F)F)cc(C(F)(F)F)nc43)n2)o1 | – | – | – | 4.8% | -2.5 | – | – | – | – | –
10 | CCCc1nnc(-c2cn3c(ccc4c(C(F)(F)F)cc(C(F)(F)F)nc43)n2)o1 | – | – | – | 15.3% | 8.5 | – | – | – | – | –
11 | Cl.NCCOc1cc(C(F)(F)F)c2ccc3nc(-c4nnco4)cn3c2n1 | – | 19800 | – | 28.1% | 5.7 | Active | – | – | 5.00 | Non-Toxic
12 | Cl.NCCOc1cc(C(F)(F)F)c2ccc3nc(C(=O)Nc4ccncc4)cn3c2n1 | – | > 30000 | – | 78.2% | 51.8 | – | – | inactive | – | –
